Screens (PubChem)
The list is not random: actives were taken first. Their share in the collection is about 1.8%.
NCF1 inh = inhibitors of human p47phox binding | P14598 | p47phox/p22phox peptide binding, fluorescence polarization, 2 h | 220,000 tested, 0.53% active | inhibition, % at 24.7 µM;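 active means inhibition above about 30%, limit read from the data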;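 further: 0% = p47phox with labelled peptide and 100% = labelled peptide alone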
Target sequence (P14598 whole entry, looked up): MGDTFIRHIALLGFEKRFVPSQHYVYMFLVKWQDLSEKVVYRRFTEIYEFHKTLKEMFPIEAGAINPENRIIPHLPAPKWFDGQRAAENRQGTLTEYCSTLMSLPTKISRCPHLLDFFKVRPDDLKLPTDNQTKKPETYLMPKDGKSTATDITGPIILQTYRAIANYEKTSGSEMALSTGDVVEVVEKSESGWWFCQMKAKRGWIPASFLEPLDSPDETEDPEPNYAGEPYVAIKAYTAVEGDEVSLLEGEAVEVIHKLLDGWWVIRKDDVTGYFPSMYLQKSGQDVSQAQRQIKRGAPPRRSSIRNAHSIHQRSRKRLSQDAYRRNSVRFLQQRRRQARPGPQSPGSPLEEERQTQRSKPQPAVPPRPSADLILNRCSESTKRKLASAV
TNAP act hi DEA = TNAP (human) activation, high acceptor | P05186 | purified TNAP, CDP-star luminescence, 1 M DEA, 30 min; hits give high values; 0 = EDTA background, 1 = DMSO-only activity | activation factor at 20 µM | 200,000 tested, under 10 active;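 active means activation factor at least 2 at 20 µM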
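Dosing: 20 µM single point. System: human TNAP. Amount: TNAP 1/800 final. Incubation: 30 min, room temperature. Read-out: TNAP activation factor scaled between EDTA and DMSO control wells. Signal: luminescence from CDP-star hydrolysis. Medium: 1 M DEA, pH 9.8, Mg2+, Zn2+. Control set: EDTA negative control, DMSO positive control.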
TNAP inh noacc = blocks human TNAP activity with no phosphate acceptor present | P05186 | purified TNAP, CDP-star luminescence, 30 min | inhibition, % at 20 µM | 200,000 tested, 0.26% active | AID 1012;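 active means tissue-nonspecific alkaline phosphatase inhibition above about 50% at 20 µM in the single-dose screen, limit read from the data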;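 further: 0% = DMSO negative control and 100% = EDTA positive control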
TNAP inh hiacc = inhibitors of human TNAP at high phosphate acceptor concentration; inhibition, % at 20 µM; 200,000 tested, 0.03% active; purified TNAP, CDP-star luminescence, 1 M DEA;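 active means over 50% inhibition of tissue-nonspecific alkaline phosphatase at 20 µM in the single-dose screen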;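 further: plate controls were DMSO wells for no effect and EDTA-quenched wells as full inhibition for full effect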
Autophagy mod = modulators of autophagy; MEF GFP-LC3 puncta imaging; test concentration mostly 10 µM; calls only at 10 µM (by protocol); 190,000 tested, 0.98% active; AID 463193;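 active means percentage of spot-positive cells more than 3 SD above its plate mean, without a fluorescence outlier flag or 80% toxicity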;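 further: spot-positive cell cutoff set from DMSO-treated cells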
Ins promoter up = MIN6 insulin promoter up-regulation | MIN6 insulin promoter-GFP reporter, high-content imaging; hits give high values | z-score at 5 µM | 190,000 tested, 0.3% active | AID 1625;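 active means z-score above 3 at 5 µM with at least 500 cells counted in the well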
* hit, by the source's call; i = inactive; ? = inconclusive; / = not tested or not shown; + = active, no number.

SMILES	NCF1 inh	TNAP act hi DEA	TNAP inh noacc	TNAP inh hiacc	Autophagy mod	Ins promoter up
O=C(Cc1cccs1)NCCn1ccc2ccccc21	-9.5	1	-8.6	-2.0	i	0.4
COc1ccc(Cl)cc1NC(=O)C1CSC(c2ccncc2)=N1 (stereo unspecified)	0.8	1	-1.6	-2.3	i	-1.31
COc1ccc(-c2cnnc(N/N=C/c3ccc(O)cc3)n2)cc1	-62.4	1	-10.5	-1.2	i	-0.55
CCOC(=O)c1ccc(NC(=O)Nc2ccon2)cc1	-7.4	/	/	/	/	-2.92
COC(=O)c1cc(-c2ccc(C)cc2)n[nH]1	-1.0	1	90.5*	-1.5	i	0.07
C#CCCOC(=O)Nc1ccccc1	-7.9	/	/	/	/	0.21
COc1ccc(-n2c(C)c(C(C)=O)c(C(C)=O)c2C)cc1	-2.5	1	-9.3	-2.7	i	-0.31
CCOC(=O)Cn1cncc1-c1ccc([N+](=O)[O-])cc1	0.1	1	-4.4	0.4	i	0.19
COc1ccc(CCNC(=O)C(=O)N2CCCC2)cc1OC	-0.9	1	-1.7	1.0	i	-0.01
O=C(/C=C/c1ccccc1)Nc1nc(-c2ccncc2)cs1	31.3*	1	-10.3	-4.7	i	-0.04
Cn1c(=O)c2c(nc(N3CCNCC3)n2Cc2cccc3ccccc23)n(C)c1=O	-4.2	1	-1.7	0.4	+	-0.55
O=c1[nH]c(=O)n([C@H]2C[C@H](O)[C@@H](CO)O2)cc1C(F)(F)F	-4.1	1	-8.9	-3.0	+	/
Nc1c(Cl)ncnc1N/N=C/c1ccc2ccccc2n1	-6.2	0.5	-22.4	54.2*	i	?
O=C(COc1ccc(Cl)cc1)NCc1nnc(SCC(=O)NC2CCCCC2)o1	-3.2	1	-6.4	-1.2	i	3.28*
O=c1c2ccccc2sn1-c1ccccc1	59.7*	1	-9.9	-3.8	i	0.03
C/C(=N\NC(=O)c1ccc(Cl)cc1)c1cccs1	37.7*	1.1	-12.3	-6.8	i	-0.63
Fc1ccc(CSc2nncn2NCc2ccc3c(c2)OCO3)cc1	102.9*	1	-12.6	-4.7	i	-0.34
O=C(COc1ccc(Cl)cc1)NCc1nnc(SCC(=O)Nc2ccccc2)o1	-9.1	1	-9.9	-4.3	i	0.06
COc1cc(C(=O)NCCN2C(=O)S/C(=C\c3ccc(F)cc3)C2=O)ccc1OCC(=O)N1CCOCC1	-0.2	/	/	/	/	-0.27
N#Cc1c(Nc2cccc(F)c2)sc2c(O)cc(=O)[nH]c12	-44.4	1	-12.0	-1.7	i	-0.41
CCOC(=O)NC(CC(=O)O)c1ccc(OC)c(OC)c1 (stereo unspecified)	68.0*	1	-5.5	-2.0	i	0.7
Cc1ccc(NC(=O)CSc2nnc(Cn3c(=O)sc4ccccc43)n2C)cc1Cl	-6.8	1	-6.4	-2.6	i	0.75
CCc1nc(SCC(=O)Nc2ccc3c(c2)OCCO3)c2oc3ccccc3c2n1	38.5*	1	0.1	-1.3	i	-0.14
O=C(CN1C(=O)NC2(CCCc3ccccc32)C1=O)N1CCN(C(=O)c2ccco2)CC1 (stereo unspecified)	2.5	1	-1.3	-2.5	i	/
Fc1ccc(-c2nc(-c3cnccn3)no2)c(Cl)c1	-7.1	/	/	/	/	/
COc1ccc(N2CCN(c3oc(-c4ccccc4OC)nc3C#N)CC2)cc1	53.8*	0.9	25.9	5.0	i	0.5
COc1cc(/C=N/N=C2/C(=O)Nc3ccccc32)cc(OC)c1O	-19.1	0.4	49.4	56.0*	i	-0.37
Cc1ccc(C2c3c(C)nn(-c4ccc([N+](=O)[O-])cc4)c3N=C3C(=O)Nc4ccccc4N32)cc1 (stereo unspecified)	-8.2	0.9	12.1	7.1	i	-0.06
